Data set [1] has as its system vWF. The data set is described as follows: vWF reductase activity: collagen binding activity / vWF antigen ratio in vitro. The class given is biochemical, human. In outline:
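Plasma from a TTP patient (plasmapheresis; centrifuged 2,000 g, 20 min, 4°C) was used at 10 μl with 90 μl Hepes-buffered saline containing 1 mM CaCl2. The buffer held purified human platelet TSP-1 (0.001–100 μg/ml; purified in 0.1 or 2 mM CaCl2 buffers, quantified by A280) or HMEC-1 conditioned medium. Incubation was 1 or 24 h at 37°C. Aliquots were diluted 10-fold and assayed for collagen binding and vWF antigen, giving a ratio. Triplicates, mean and SD.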

In data set [2] the test system is vWF. Particulars: cited from earlier work.
The subject of data set [3] is vWF. As to the kind of experiment: Formation of new thiols in vWF. The class given is biochemical, human.
In data set [4] the test system is vWF. As to the kind of experiment: Binding of TSP-1 to vWF. Also noted: species or system human. In outline: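 vWF (5 μg/ml in 0.1 M NaHCO3, pH 8.3) adsorbed to wells overnight at 4°C, then blocked with 2% BSA in HBS (90 min, 37°C). Control wells were BSA-blocked only, with 10 μg/ml TSP-1. TSP-1 (0–10 μg/ml) in Hepes/NaCl/1 mM CaCl2/1 mM MgCl2, pH 7.4, with 0, 5 or 20 mM NEM, 30 min RT with shaking. Wells washed with 1 M NaCl buffer. Detection: anti-TSP-1 mAb HB8432 (10 μg/ml), then peroxidase anti-mouse (1:1,000). Triplicates, mean and SD.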

In a further data set the test system is platelet aggregation. To be noted: high fluid shear; cited from earlier work.
For data set [5] the following is noted: cited from earlier work.
A further data set deals with activated platelets. Particulars: cited from earlier work.
The nature of data set [6]: Plasma concentration of human TSP-1 in mice after injection. The class given is in vivo. Particulars: Balb c mice, 1 mg/kg i.p., 24 h after injection, TSP-1 ELISA. In outline:
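Balb c mice (7–9 wk; 2 male, 2 female per group) received purified human platelet TSP-1 at 1 mg/kg as a 0.1 ml i.p. injection. EDTA blood was taken by cardiac puncture 24 h later. Human TSP-1 was measured by sandwich ELISA: HB8432 capture (5 μg/ml, pH 9.6, overnight at 4°C), BSA block, diluted plasma 30 min RT, biotin-HB8432 (5 μg/ml), then StreptABComplex/HRP (1:100). Standards were TSP-1-depleted plasma spiked with platelet TSP-1; the assay was linear over 1–100 ng/ml.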

A further data set has as its system plasma vWF. As to the kind of experiment: Reduction in average multimer size of plasma vWF in mice. The data set is classed as in vivo. To be noted: Balb c mice, 1 mg/kg i.p., 24 h, P < 0.05. The method in brief:
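Balb c mice aged 7–9 wk, n = 4 per group with 2 male and 2 female each, were given buffer vehicle or purified human platelet TSP-1 at 1 mg/kg as a 0.1 ml i.p. injection. After 24 h, EDTA plasma was collected by cardiac puncture. Plasma was assayed in triplicate for vWF collagen binding activity and vWF antigen, using anti-rat vWF polyclonal antibodies. Multimer size was expressed as the collagen binding/antigen ratio.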

Data set [7] deals with vWF. The class given is biochemical, human.
The next data set deals with collagen. To be noted: cited from earlier work.

In the case of `O=C(O)CN(CCN(CC(=O)O)CC(=O)O)CC(=O)O` [EDTA, reference compound], the “effect of EDTA (chelation of Ca2+) on vWF reductase activity of TSP-1” value in the data set on vWF [1] (not shown) was “ablated the vWF reductase activity of TSP-1”. The “effect of EDTA on vWF reductase activity in endothelial cell–conditioned medium” value with vWF [2] is “inhibited”. In addition, in the data set with vWF [3] (not shown), the “effect of EDTA on TSP-1–facilitated formation of free thiols in vWF” value is “ablated TSP-1–facilitated formation of free thiols in vWF”.
Turning to `CCN1C(=O)C=CC1=O` [NEM, N-ethylmaleimide, reference compound], the “TSP-1/vWF complex formation vs NEM concentration” value in the data set on vWF [4] (NEM 0, 5, 20 mM, 30 min, room temperature) is recorded as “Complex formation increased with increasing NEM concentration”.
For the compound “unusually large vWF multimers: unusually large vWF multimers secreted by endothelial cells”, the “induction of platelet aggregation vs largest plasma forms” value in the data set on platelet aggregation was “more effective”.
With “large vWF multimers: large multimers of von Willebrand factor”, the “ristocetin cofactor activity per unit antigen vs small multimers” value in data set [5] is reported as “considerably higher”. In the data set on activated platelets, the “affinity for activated platelets vs monomeric fragments” value was approximately 100 fold and the “affinity for activated platelets vs small multimers” value was “up to 10 fold”.
In the case of thrombospondin-1 [TSP-1], the “dependence of TSP-1–mediated reduction in vWF multimer size” value with vWF [1] (TTP1 plasma, TSP-1 0.001 to 100 μg/ml, 1 or 24 h, 37°C) was “concentration and time dependent”. Further, the “vWF reducing activity of three different preparations of platelet TSP-1” value with vWF [1] (not shown) was “had the same vWF reducing activity”. For the same compound, the “optimal TSP-1 concentration for reduction of vWF in 1 h” value in the data set on vWF [1] (purified TSP-1, ∼1 μg/ml plasma vWF, 1 h) was approximately 0.1 µg/mL. The “optimal TSP-1 concentration for reduction of vWF in 24 h” value in the data set on vWF [1] (purified TSP-1, ∼1 μg/ml plasma vWF, 24 h) is approximately 0.01 µg/mL. Also, the “binding of TSP-1 to wells not coated with vWF” value in the data set on vWF [4] (10 μg/ml TSP-1, BSA-blocked wells) is “no binding”. Moreover, in data set [6], the “concentration of human TSP-1 in mouse plasma” value was approximately 1000 ng/mL. Further, the “dependence of MPB incorporation on TSP-1 concentration” value in the data set on vWF [3] (TSP-1 0.01 to 100 μg/ml, 60 min, 37°C) is recorded as “the incorporation increased with increasing TSP-1 concentration”. For the same compound, in the data set with vWF [3] (purified human vWF 2 μg/ml, 60 min, 37°C, TSP-1 0.01 to 100 μg/ml or HMEC-1–conditioned medium, MPB 100 μM), the “formation of new thiols in vWF (MPB incorporation)” value is “resulted in incorporation of MPB into vWF”. The “average multimer size of plasma vWF vs buffer vehicle” value in the data set on plasma vWF is listed as “significantly lower”. Also, the “average multimer size of plasma vWF” value in the data set on vWF [7] (TSP-1 added to TTP2 and TTP3 patient plasmas (not shown)) was “reduced the average multimer size of the plasma vWF”. Also, the “very large vWF multimers” value in the data set with vWF [7] (TTP1 patient plasma, 1 h, 37°C, 1% agarose gel) is on record as “the very large multimers were lost”.
In the case of “multimeric vWF: multimeric von Willebrand factor”, in the data set on collagen, the “collagen binding affinity vs monomeric vWF fragments” value is approximately 100 fold.
